According to ChEMBL document CHEMBL4428054, “Synthesis of Fluorescent Binaphthyl Amines That Bind c-MYC G-Quadruplex DNA and Repress c-MYC Expression” (J Med Chem, 2016):
Activity calls are given as the source filed them. The calls are words filed in the database; no cut-off is given here.

Key:
[1] = system: HeLa; experiment: Cell cycle arrest in human HeLa cells assessed as accumulation at S phase at 5 uM incubated for 24 hrs by propidium iodide staining based flow cytometry (reference value: 10.8%); assay type: functional
[2] = system: HeLa; experiment: Induction of apoptosis in human HeLa cells assessed as late apoptotic cells level at 5 uM incubated for 24 hrs by Annexin V-FITC staining based flow cytometry (reference value: 0.8%); assay type: functional
[3] = target: Quadruplex DNA; experiment: Binding affinity to pre-annealed c-KIT1 G-quadruplex (unknown origin) in 100 mM KCl, 10 mM Tris.HCl at pH 7.4 by fluorescence spectroscopy relative to untreated control; assay type: nucleic-acid assay, unidentified
Summary of the method: (§1)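 Fluorescence titration in 100 mM KCl, 10 mM Tris·HCl, pH 7.4. Excitation was 350 nm and emission was read at the 430 nm maximum. Ligand (1 μM for c-MYC) was titrated with increasing quadruplex or ds DNA, up to 20 equiv. Change in intensity was scored, and Kd was derived from the titration curves.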

[4] = system: unidentified; experiment: Selectivity for 5'-FAM and 3'-TAMRA-labeled c-MYC G-quadruplex (unknown origin) over 5'-FAM and 3'-TAMRA-labeled k-RAS G-quadruplex (unknown origin)
[5] = target: Quadruplex DNA; experiment: Binding affinity to pre-annealed c-MYC G-quadruplex (unknown origin) in 100 mM KCl, 10 mM Tris.HCl at pH 7.4 by fluorescence spectroscopy relative to untreated control; assay type: nucleic-acid assay, unidentified; summary of the method: as §1
[6] = Selectivity for 5'-FAM and 3'-TAMRA-labeled c-MYC G-qudaruplex (unknown origin) over 5'-FAM and 3'-TAMRA-labeled c-KIT1 G-qudaruplex (unknown origin)
[7] = system: Quadruplex DNA; experiment: Stabilization of 5'-FAM and 3'-TAMRA-labeled c-MYC G-quadruplex (unknown origin) assessed as change in melting temperature at 1 uM in presence of 100 nM to 10 uM dsDNA by FRET assay; assay type: nucleic-acid assay; conditions: unidentified
[8] = system: dsDNA; experiment: Stabilization of 5'-FAM and 3'-TAMRA-labeled dsDNA (unknown origin) assessed as change in melting temperature at 5 uM by FRET assay; assay type: nucleic-acid assay
Summary of the method: (§2)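 FRET melting of dual-labelled (5′-FAM/3′-TAMRA) promoter quadruplexes or duplex in 60 mM potassium cacodylate buffer, pH 7.4. ΔTm is taken against ligand-free Tm. The ligand was tested across a concentration series. Maximum measurable Tm is 93 °C.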

[9] = target: Quadruplex DNA; experiment: Binding affinity to pre-annealed c-MYC G-quadruplex (unknown origin) in 10 mM Tris.HCl buffer containing 100 mM KCl at pH 7.4 by UV/Visible spectroscopy; assay type: nucleic-acid assay, unidentified
Summary of the method: (§3)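 UV–vis titration of 20 μM ligand with preannealed c-MYC quadruplex (0–1.4 equiv) in 100 mM KCl, 10 mM Tris·HCl, pH 7.4. Hypochromicity was followed at the 362 nm ligand band, because the 298 nm band overlaps DNA absorbance. Kd was fitted with the Hill 1 equation.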

[10] = system: Quadruplex DNA; experiment: Stabilization of 5'-FAM and 3'-TAMRA-labeled c-KIT1 G-quadruplex (unknown origin) assessed as change in melting temperature at 1 uM by FRET assay; assay type: nucleic-acid assay; conditions: unidentified; summary of the method: as §2
[11] = system: HeLa; experiment: Induction of apoptosis in human HeLa cells assessed as necrotic cells level at 5 uM incubated for 24 hrs by Annexin V-FITC staining based flow cytometry (reference value: 0.1%); assay type: functional
[12] = system: Quadruplex DNA; experiment: Stabilization of 5'-FAM and 3'-TAMRA-labeled k-RAS G-quadruplex (unknown origin) assessed as change in melting temperature at 1 uM in presence of 100 nM to 10 uM dsDNA by FRET assay; assay type: nucleic-acid assay; conditions: unidentified
[13] = system: Quadruplex DNA; experiment: Stabilization of 5'-FAM and 3'-TAMRA-labeled c-KIT2 G-quadruplex (unknown origin) assessed as change in melting temperature at 1 uM by FRET assay; assay type: nucleic-acid assay; conditions: unidentified; summary of the method: as §2
[14] = system: HeLa; experiment: Induction of apoptosis in human HeLa cells assessed as viable cell level at 5 uM incubated for 24 hrs by Annexin V-FITC staining based flow cytometry; assay type: functional
[15] = system: Quadruplex DNA; experiment: Effect on parallel topology of c-MYC G-quadruplex (unknown origin) at 0 to 5 equivalent by CD spectroscopy; assay type: nucleic-acid assay; conditions: unidentified
[16] = system: dsDNA; experiment: Binding affinity to dsDNA (unknown origin) in 10 mM Tris.HCl buffer containing 100 mM KCl at pH 7.4 by UV/Visible spectroscopy; assay type: nucleic-acid assay
[17] = target: Quadruplex DNA; experiment: Binding affinity to pre-annealed c-KIT2 G-quadruplex (unknown origin) in 100 mM KCl, 10 mM Tris.HCl at pH 7.4 by fluorescence spectroscopy relative to untreated control; assay type: nucleic-acid assay, unidentified; summary of the method: as §1
[18] = system: dsDNA; experiment: Binding affinity to 20 equivalents of dsDNA (unknown origin) in 100 mM KCl, 10 mM Tris.HCl at pH 7.4 by fluorescence spectroscopy relative to untreated control; assay type: nucleic-acid assay; summary of the method: as §1
[19] = system: HeLa; experiment: Induction of apoptosis in human HeLa cells assessed as early apoptotic cells level at 5 uM incubated for 24 hrs by Annexin V-FITC staining based flow cytometry (reference value: 1.1%); assay type: functional
[20] = system: Quadruplex DNA; experiment: Binding affinity to pre-annealed c-MYC G-quadruplex (unknown origin) assessed as hypochromacity at 20 uM in 10 mM Tris.HCl buffer containing 100 mM KCl at pH 7.4 by UV/Visible spectroscopy; assay type: nucleic-acid assay; conditions: unidentified; summary of the method: as §3
[21] = system: HeLa; experiment: Cell cycle arrest in human HeLa cells assessed as accumulation at G2/M phase at 5 uM incubated for 24 hrs by propidium iodide staining based flow cytometry (reference value: 25.5%); assay type: functional
[22] = system: unidentified; experiment: Selectivity for 5'-FAM and 3'-TAMRA-labeled c-MYC G-quadruplex (unknown origin) over 5'-FAM and 3'-TAMRA-labeled c-KIT2 G-quadruplex (unknown origin)
[23] = system: HeLa; experiment: Effect on GAPDH mRNA expression in human HeLa cells at 1 to 5 uM incubated for 24 hrs by RT-PCR method; assay type: ADME, cell-based
[24] = system: HeLa; experiment: Cell cycle arrest in human HeLa cells assessed as accumulation at subG1 phase at 5 uM incubated for 24 hrs by propidium iodide staining based flow cytometry (reference value: 2.2%); assay type: functional
[25] = target: Quadruplex DNA; experiment: Binding affinity to pre-annealed k-RAS G-quadruplex (unknown origin) in 100 mM KCl, 10 mM Tris.HCl at pH 7.4 by fluorescence spectroscopy relative to untreated control; assay type: nucleic-acid assay, unidentified; summary of the method: as §1
[26] = system: Quadruplex DNA; experiment: Stabilization of c-MYC G-quadruplex in human HeLa cells assessed as reduction in c-MYC mRNA level at 5 uM incubated for 24 hrs by RT-PCR method; assay type: cell-based; set-up: scale not given: the % may be the effect or the level left
Summary of the method: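 qRT-PCR on HeLa cells treated 24 h at 1.0, 2.5 or 5.0 μM. c-MYC mRNA was normalised to GAPDH and compared with 0.1% DMSO-treated control.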

[27] = system: HeLa; experiment: Cytotoxicity against human HeLa cells incubated for 24 hrs by MTT assay; assay type: functional, cell-based
Summary of the method: (§4)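 MTT growth-inhibition assay in HeLa, A549 and mouse C2C12 cells. Cells given 0.1% DMSO served as control. IC50 values were reported.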

[28] = system: Quadruplex DNA; experiment: Stabilization of 5'-FAM and 3'-TAMRA-labeled c-MYC G-quadruplex (unknown origin) assessed as change in melting temperature at 1 uM by FRET assay; assay type: nucleic-acid assay; conditions: unidentified; summary of the method: as §2
[29] = system: Quadruplex DNA; experiment: Stabilization of c-MYC G-quadruplex in human HeLa cells assessed as reduction in c-MYC mRNA level at 5 uM incubated for 24 hrs by Western blot method; assay type: cell-based; set-up: scale not given: the % may be the effect or the level left; conditions: in the assay text read “c-MYC protein level” for “c-MYC mRNA level”
Summary of the method: (§5)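 Western blot of HeLa lysates after 24 h at 1, 2.5 or 5 μM, with DMSO control. c-MYC was probed, GAPDH served as loading control, and bands were quantified by densitometry.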

[30] = system: Quadruplex DNA; experiment: Stabilization of 5'-FAM and 3'-TAMRA-labeled c-KIT2 G-quadruplex (unknown origin) assessed as change in melting temperature at 1 uM in presence of 100 nM to 10 uM dsDNA by FRET assay; assay type: nucleic-acid assay; conditions: unidentified
[31] = system: A549; experiment: Cytotoxicity against human A549 cells incubated for 24 hrs by MTT assay; assay type: functional, cell-based; conditions: A549, 24 h; summary of the method: as §4
[32] = system: dsDNA; experiment: Stabilization of 5'-FAM and 3'-TAMRA-labeled dsDNA (unknown origin) assessed as change in melting temperature at 1 uM by FRET assay; assay type: nucleic-acid assay; summary of the method: as §2
[33] = Drug localization in cytoplasm of human HeLa cells at 5 uM incubated for 2 hrs by fluorescence microscopy; assay type: ADME, subcellular
Summary of the method: (§6)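 Intrinsic ligand fluorescence imaged by fluorescence microscopy in HeLa cells after 2 h at 5.0 μM. Merged images were used to assign nuclear versus cytoplasmic localisation.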

[34] = system: Quadruplex DNA; experiment: Binding affinity to c-MYC G-quadruplex (unknown origin) by 1H-NMR spectroscopy; assay type: nucleic-acid assay; conditions: unidentified
Summary of the method: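 1D 1H NMR of c-MYC quadruplex DNA at different ligand:DNA ratios, monitoring imino and aromatic regions against partial signal assignments. Chemical shift perturbation or line broadening was noted separately at ratios below 1 and at ratios of 1 or above.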

[35] = system: C2C12; experiment: Cytotoxicity against mouse C2C12 cells incubated for 24 hrs by MTT assay; assay type: cell-based; conditions: C2C12, 24 h; summary of the method: as §4
[36] = system: Quadruplex DNA; experiment: Stabilization of 5'-FAM and 3'-TAMRA-labeled k-RAS G-quadruplex (unknown origin) assessed as change in melting temperature at 1 uM by FRET assay; assay type: nucleic-acid assay; conditions: unidentified; summary of the method: as §2
[37] = system: HeLa; experiment: Effect on GAPDH protein expression in human HeLa cells at 1 to 5 uM incubated for 24 hrs by Western blot method; assay type: ADME, cell-based; summary of the method: as §5
[38] = Drug localization in nucleus of human HeLa cells at 5 uM incubated for 2 hrs by fluorescence microscopy; assay type: ADME, subcellular; summary of the method: as §6
[39] = system: Quadruplex DNA; experiment: Binding affinity to pre-annealed c-MYC G-quadruplex (unknown origin) assessed as increase in fluorescence intensity at 1 uM in 100 mM KCl, 10 mM Tris.HCl at pH 7.4 by fluorescence spectroscopy relative to untreated control; assay type: nucleic-acid assay; conditions: unidentified; summary of the method: as §1
[40] = system: HeLa; experiment: Cell cycle arrest in human HeLa cells assessed as accumulation at G0/G1 phase at 5 uM incubated for 24 hrs by propidium iodide staining based flow cytometry (reference value: 61.5%); assay type: functional
[41] = system: Quadruplex DNA; experiment: Stabilization of 5'-FAM and 3'-TAMRA-labeled c-KIT1 G-quadruplex (unknown origin) assessed as change in melting temperature at 1 uM in presence of 100 nM to 10 uM dsDNA by FRET assay; assay type: nucleic-acid assay; conditions: unidentified

Kd [3]: 10.2 µM
Selectivity ratio [4]: 3 to 5
Kd [5]: 4.2 µM
Selectivity ratio [6]: 3 to 5
Activity [7]: Active
Activity [8]: inactive
Kd [9]: 4.4 µM
ΔTm [10]: 11 °C
Activity [12]: Active
ΔTm [13]: 15 °C
Activity [15]: inactive
Activity [16]: inactive
Kd [17]: 11.1 µM
Activity [18]: inactive
Activity [20]: 37%
Selectivity ratio [22]: 3 to 5
Kd [25]: 11.4 to 13.8 µM
ΔTm [28]: 23 °C
Activity [30]: Active
ΔTm [32]: 2 °C
Drug uptake [33]: Active
Activity [34]: Active
ΔTm [36]: 22 °C
Drug uptake [38]: Active
fold change (FC) [39]: 3.5
Activity [41]: Active
Compound: CN(C)CCCn1cc(CNC(=O)c2ccc(Nc3ccc(-c4ccc(Nc5ccc(C(=O)NCc6cn(CCCN(C)C)nn6)cc5)c5ccccc45)c4ccccc34)cc2)nn1
Activity [1]: 4.2%
Activity [2]: 12%
Activity [11]: 0.6%
Activity [14]: Active
Activity [19]: 55.9%
Activity [21]: 29.9%
Activity [23]: Non-Toxic
Activity [24]: 32.2%
Activity [26]: 58%
IC50 [27]: 5.53 µM
Activity [29]: 68%
IC50 [31]: ≥ 40 µM
IC50 [35]: ≥ 40 µM
Activity [37]: Non-Toxic
Activity [40]: 33.7%
